Measured values collected from several papers.
Compare with care: the assays were run in different laboratories.
Target: Serine/threonine-protein kinase WNK3 (WNK3, Homo sapiens, UniProt Q9BYP7)

CNCc1ccccc1-c1csc([C@@H](C)Nc2nc(C)nc3cc(OC)c(OC)cc23)c1
remaining binding (cell-free assay, competition with immobilised ligand; 1 µM): 100%

Cc1cc(NC(=O)c2cccc3cc(-c4cccc5[nH]nc(N)c45)ccc23)ccc1F
activity vs control (enzyme activity, inhibitor; 0.1 µM): 93%

Cc1ccc(NC(=O)c2ccc(C)c(C(F)(F)F)c2)cc1C#Cc1nn(C2CCC(O)CC2)c2ncnc(N)c12 (centres unmarked)
remaining signal (cell-free assay; 10 µM): 39%

Cc1cnc(NC2CCOCC2)nc1-n1cnc(C(=O)NC(CN)c2cc(F)cc(Cl)c2)c1 (centres unmarked)
remaining activity (enzyme activity, inhibitor, radiometric; 1 µM): 103%

CNC(=O)c1cc(Oc2ccc(NC(=O)Nc3ccc(Cl)c(C(F)(F)F)c3)cc2)ccn1
inhibition (enzyme activity, inhibitor; 10 µM): -4%

CC(C)(O)[C@H]1CC[C@H](Nc2ccc3ncc(-c4cccc(C(F)(F)F)c4)n3n2)CC1
remaining activity (enzyme activity, inhibitor; 1 µM): 90.7%

O=c1nc(-c2ccccn2)sc2ccccc12
remaining binding (binding, competition with immobilised ligand; 1 µM): 100%

O=C1NC(=O)c2cc(Nc3ccc(F)cc3)c(Nc3ccc(F)cc3)cc21
remaining signal (cell-free assay; 0.5 µM): 92.7%

C[C@H](c1ccnc(Nc2nc3ccc(-c4cc(N(C)C)ncn4)cc3[nH]2)c1)N1CCN(C(=O)CC(F)(F)F)CC1
remaining binding (cell-free assay, competition with immobilised ligand; 0.1 µM): 100%

CC(C)(C)c1nc(-c2cccc(NS(=O)(=O)c3c(F)cccc3F)c2F)c(-c2ccnc(N)n2)s1
remaining activity (enzyme activity, inhibitor, radiometric; 1 µM): 89%

N#CCCc1ccc2c(c1)-c1[nH]c3ccc([N+](=O)[O-])cc3c1CC(=O)N2
remaining signal (cell-free assay; 0.5 µM): 96.5%

O=C(Nc1cnn(-c2csc(C(=O)NC3COC3)c2)c1)Nc1ccccc1Cl
remaining activity (enzyme activity, inhibitor; 5 µM): 99.5%

Cc1ccc(Nc2nccc(N(C)c3ccc4c(C)n(C)nc4c3)n2)cc1S(N)(=O)=O
inhibition (enzyme activity, inhibitor; 10 µM): 33%

CCC(=N\O)/C(C)=C/c1ccc(F)cc1
remaining binding (cell-free assay, competition with immobilised ligand; 1 µM): 75%

Cc1sc(C(=O)NC2COC2)cc1-n1cc(NC(=O)Nc2c(F)cccc2Cl)cn1
remaining activity (enzyme activity, inhibitor; 10 µM): 102%

CCN(CC)CCNC(=O)c1c(C)[nH]c(/C=C2\C(=O)Nc3ccc(F)cc32)c1C
inhibition (enzyme activity, inhibitor; 10 µM): 7%

O=C(NCCCC1CCCCC1)c1ccc(CNC(=O)c2cnn(-c3ccccc3)c2C(F)(F)F)cc1
remaining binding (cell-free assay, competition with immobilised ligand; 0.1 µM): 100%
